Tests used:
[1] = tested on: acpP^91::gfp RNA; assay: In vitro translation of acpP::gfp RNA, western blot of AcpP1-17-GFP; type: biochemical, Escherichia coli; details: 10-molar excess of PPNA over template RNA; performed two times; listed as (KFF)3K-acpP
Outline: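 Target-gene fragment fused to gfp by overlap PCR, then T7 in vitro transcribed (3 h 45 min, 37°C; then DNase) and checked on 6% PAA/7 M urea gels. Heat-denatured RNA (1 pmol, 100 nM final) was pre-incubated with test compound at 37°C for 5 min. It was then translated in PURExpress for 2 h at 37°C. Water served as control. Analysis: 12% SDS-PAGE, anti-GFP western, Ponceau loading check, ImageJ signal relative to control.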

[2] = tested on: UPEC 536; assay: Minimal inhibitory concentration; type: cell-based, Escherichia coli; details: (KFF)3K-conjugated 10mer PNAs at concentrations ≤10 μM, 24 h
[3] = tested on: UPEC 536; assay: Killing time kinetics; type: cell-based, Escherichia coli; details: 1.25 μM, UPEC 536 10^5 cfu/ml, within 24 h

Row | Sequence | growth inhibition of UPEC 536 [2] | other results
1 | KFFKFFKFFK [acpP 10mer PPNA] |  | effect on in vitro synthesis of AcpP1-17-GFP [1]: substantially inhibited
2 | KFFKFFKFFK [csrA 10mer PPNA] | did not trigger complete growth inhibition | 
3 | KFFKFFKFFK [nusG 10mer PPNA] | did not trigger complete growth inhibition | 
4 | KFFKFFKFFK [scrambled 10mer PPNA] |  | abundance of living bacterial cells compared to the water control [3]: did not affect the abundance of living bacterial cells
5 | KFFKFFKFFK [yidC 10mer PPNA] | did not trigger complete growth inhibition | 
